From ChEMBL document CHEMBL2434855, “Aggrecanase-2 inhibitors based on the acylthiosemicarbazide zinc-binding group” (Eur J Med Chem, 2013)

Experiments:
[1] = target: T1, Matrilysin (Homo sapiens, UniProt P09237); experiment: Inhibition of human MMP-7 after 45 mins
T1 sequence (P09237 whole entry): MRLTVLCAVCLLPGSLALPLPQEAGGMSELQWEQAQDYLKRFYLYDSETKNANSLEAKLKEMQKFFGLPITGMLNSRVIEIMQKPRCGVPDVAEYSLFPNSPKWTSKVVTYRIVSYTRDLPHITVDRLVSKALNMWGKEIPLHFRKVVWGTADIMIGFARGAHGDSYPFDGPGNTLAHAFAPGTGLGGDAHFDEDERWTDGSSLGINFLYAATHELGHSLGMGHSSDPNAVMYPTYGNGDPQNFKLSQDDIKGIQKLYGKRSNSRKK

[2] = target: T2, 72 kDa type IV collagenase (Homo sapiens, UniProt P08253); experiment: Inhibition of human MMP-2 using NFF-2 as substrate at 10 uM after 90 mins
Target sequence in this assay (P08253 110-660 limits assumed): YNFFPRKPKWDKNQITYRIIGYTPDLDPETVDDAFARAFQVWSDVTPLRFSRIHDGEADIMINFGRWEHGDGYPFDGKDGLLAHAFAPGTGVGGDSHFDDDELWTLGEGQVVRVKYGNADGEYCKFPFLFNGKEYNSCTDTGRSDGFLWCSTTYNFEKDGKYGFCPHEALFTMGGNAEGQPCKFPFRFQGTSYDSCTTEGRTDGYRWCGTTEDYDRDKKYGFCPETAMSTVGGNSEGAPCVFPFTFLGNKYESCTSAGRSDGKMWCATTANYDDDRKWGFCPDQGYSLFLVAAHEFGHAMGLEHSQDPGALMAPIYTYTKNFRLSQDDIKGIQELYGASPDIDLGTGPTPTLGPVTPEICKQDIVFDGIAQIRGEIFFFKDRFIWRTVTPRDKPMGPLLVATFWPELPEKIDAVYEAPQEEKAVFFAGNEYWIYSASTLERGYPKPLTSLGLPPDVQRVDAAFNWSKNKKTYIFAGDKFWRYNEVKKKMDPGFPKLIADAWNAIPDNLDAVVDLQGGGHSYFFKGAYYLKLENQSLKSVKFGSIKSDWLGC

[3] = target: T3, Interstitial collagenase (Homo sapiens, UniProt P03956); experiment: Inhibition of human MMP-1 using DNP-Pro-Cha-Gly-Cys(Me)-His-Ala-Lys(n-Me-Abz)-NH2 as substrate after 40 mins
T3 sequence (P03956 whole entry): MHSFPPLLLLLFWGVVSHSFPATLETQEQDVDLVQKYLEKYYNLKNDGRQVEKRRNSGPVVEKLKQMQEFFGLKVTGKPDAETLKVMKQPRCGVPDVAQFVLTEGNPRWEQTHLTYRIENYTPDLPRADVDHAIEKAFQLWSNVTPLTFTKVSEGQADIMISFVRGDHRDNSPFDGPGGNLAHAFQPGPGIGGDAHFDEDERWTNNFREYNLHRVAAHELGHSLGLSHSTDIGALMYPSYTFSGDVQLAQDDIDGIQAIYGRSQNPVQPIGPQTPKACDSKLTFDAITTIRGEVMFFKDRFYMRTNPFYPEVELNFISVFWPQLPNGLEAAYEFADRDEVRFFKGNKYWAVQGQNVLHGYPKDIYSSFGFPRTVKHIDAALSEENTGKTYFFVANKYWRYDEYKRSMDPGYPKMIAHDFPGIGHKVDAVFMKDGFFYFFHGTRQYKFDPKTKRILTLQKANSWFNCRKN

[4] = target: T4, A disintegrin and metalloproteinase with thrombospondin motifs 5 (Homo sapiens, UniProt Q9UNA0); experiment: Inhibition of human recombinant ADAMTS-5 using QTVTWPDMELPLPRNITEGEARGSVIL-TVKPIFEVSPSPL(biotinyl)K as substrate incubated 10 mins prior to substrate addition measured after 3 hrs by spectrophotometry
T4 sequence (Q9UNA0 whole entry): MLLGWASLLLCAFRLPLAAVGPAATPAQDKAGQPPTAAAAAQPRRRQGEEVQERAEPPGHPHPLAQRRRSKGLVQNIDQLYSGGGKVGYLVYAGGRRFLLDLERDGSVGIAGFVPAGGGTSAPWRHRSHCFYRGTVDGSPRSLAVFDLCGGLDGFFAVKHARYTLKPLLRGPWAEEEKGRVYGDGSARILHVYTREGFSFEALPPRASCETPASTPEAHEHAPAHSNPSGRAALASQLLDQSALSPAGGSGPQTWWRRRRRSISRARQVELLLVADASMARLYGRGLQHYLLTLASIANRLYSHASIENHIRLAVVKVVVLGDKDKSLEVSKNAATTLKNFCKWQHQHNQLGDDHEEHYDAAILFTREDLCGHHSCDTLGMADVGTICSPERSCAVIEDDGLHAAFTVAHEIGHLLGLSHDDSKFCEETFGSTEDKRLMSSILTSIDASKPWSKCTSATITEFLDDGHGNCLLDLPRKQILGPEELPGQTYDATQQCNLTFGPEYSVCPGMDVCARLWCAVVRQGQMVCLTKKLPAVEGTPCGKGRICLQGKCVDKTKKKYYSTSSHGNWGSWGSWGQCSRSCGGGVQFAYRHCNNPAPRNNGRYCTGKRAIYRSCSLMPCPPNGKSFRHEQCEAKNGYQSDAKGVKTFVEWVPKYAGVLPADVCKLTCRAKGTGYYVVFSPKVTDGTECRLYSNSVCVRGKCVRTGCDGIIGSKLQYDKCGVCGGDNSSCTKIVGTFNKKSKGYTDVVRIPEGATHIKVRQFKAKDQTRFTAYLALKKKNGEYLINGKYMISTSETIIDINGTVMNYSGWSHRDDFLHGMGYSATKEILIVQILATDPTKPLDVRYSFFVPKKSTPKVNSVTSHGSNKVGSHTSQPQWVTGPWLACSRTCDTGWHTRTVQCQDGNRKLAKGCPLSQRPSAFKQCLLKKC

[5] = target: T5, A disintegrin and metalloproteinase with thrombospondin motifs 4 (Homo sapiens, UniProt O75173); experiment: Inhibition of human recombinant ADAMTS-4 using QTVTWPDMELPLPRNITEGEARGSVIL-TVKPIFEVSPSPL(biotinyl)K as substrate incubated for 10 mins prior to substrate addition measured after 3 hrs by spectrophotometry
T5 sequence (O75173 whole entry): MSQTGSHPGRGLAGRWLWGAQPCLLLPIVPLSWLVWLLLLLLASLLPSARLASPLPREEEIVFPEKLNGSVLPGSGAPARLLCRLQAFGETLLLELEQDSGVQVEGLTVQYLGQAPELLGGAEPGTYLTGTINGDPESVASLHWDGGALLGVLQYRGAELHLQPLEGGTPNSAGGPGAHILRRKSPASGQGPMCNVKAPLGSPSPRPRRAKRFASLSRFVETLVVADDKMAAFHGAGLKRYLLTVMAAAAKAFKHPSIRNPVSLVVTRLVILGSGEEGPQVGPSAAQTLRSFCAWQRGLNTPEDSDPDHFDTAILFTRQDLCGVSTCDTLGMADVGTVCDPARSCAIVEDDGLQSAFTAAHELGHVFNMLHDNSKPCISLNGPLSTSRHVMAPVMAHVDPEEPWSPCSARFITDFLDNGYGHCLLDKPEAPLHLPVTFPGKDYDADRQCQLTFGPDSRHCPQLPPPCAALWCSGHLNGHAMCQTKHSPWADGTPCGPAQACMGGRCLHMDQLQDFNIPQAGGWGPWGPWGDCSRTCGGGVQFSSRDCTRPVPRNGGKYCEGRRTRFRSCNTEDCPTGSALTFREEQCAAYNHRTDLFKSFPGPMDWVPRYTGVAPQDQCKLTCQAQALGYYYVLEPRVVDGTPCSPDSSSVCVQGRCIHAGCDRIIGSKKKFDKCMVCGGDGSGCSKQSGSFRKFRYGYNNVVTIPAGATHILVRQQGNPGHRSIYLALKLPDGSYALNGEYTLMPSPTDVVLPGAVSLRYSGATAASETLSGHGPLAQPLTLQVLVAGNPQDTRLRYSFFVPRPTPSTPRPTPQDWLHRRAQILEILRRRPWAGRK
How it was run: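 It was then added to streptavidin wells coated with the biotinylated 41-mer aggrecan peptide and reacted for 3 h at 37 °C. Cleavage product was detected by BC-3 anti-ARGxx ELISA with HRP and TMB, read at 450 nm.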

[6] = target: T2, 72 kDa type IV collagenase; experiment: Inhibition of human MMP-2 using NFF-2 as substrate after 90 mins
Target sequence in this assay (P08253 whole entry): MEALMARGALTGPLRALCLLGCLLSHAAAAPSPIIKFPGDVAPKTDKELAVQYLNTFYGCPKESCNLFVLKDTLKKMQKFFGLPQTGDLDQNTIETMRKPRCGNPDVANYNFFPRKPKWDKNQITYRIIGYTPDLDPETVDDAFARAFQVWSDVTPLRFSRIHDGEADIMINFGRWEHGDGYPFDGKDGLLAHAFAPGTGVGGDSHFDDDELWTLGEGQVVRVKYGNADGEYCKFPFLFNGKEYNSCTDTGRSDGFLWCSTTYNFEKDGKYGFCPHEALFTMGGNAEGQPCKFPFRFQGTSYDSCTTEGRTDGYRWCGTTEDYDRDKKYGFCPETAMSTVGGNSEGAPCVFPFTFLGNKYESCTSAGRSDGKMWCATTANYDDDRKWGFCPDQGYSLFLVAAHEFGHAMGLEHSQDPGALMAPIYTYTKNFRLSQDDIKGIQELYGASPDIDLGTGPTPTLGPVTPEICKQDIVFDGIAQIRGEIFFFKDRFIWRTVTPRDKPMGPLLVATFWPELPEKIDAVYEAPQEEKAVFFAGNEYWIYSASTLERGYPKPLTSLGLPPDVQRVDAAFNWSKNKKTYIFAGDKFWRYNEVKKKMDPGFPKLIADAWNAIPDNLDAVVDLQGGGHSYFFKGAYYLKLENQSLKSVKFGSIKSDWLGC

[7] = target: Disintegrin and metalloproteinase domain-containing protein 17 (Homo sapiens, UniProt P78536); experiment: Inhibition of human TACE after 5 mins
Chain of Disintegrin and metalloproteinase domain-containing protein 17 (P78536 whole entry, the tested form may be a part): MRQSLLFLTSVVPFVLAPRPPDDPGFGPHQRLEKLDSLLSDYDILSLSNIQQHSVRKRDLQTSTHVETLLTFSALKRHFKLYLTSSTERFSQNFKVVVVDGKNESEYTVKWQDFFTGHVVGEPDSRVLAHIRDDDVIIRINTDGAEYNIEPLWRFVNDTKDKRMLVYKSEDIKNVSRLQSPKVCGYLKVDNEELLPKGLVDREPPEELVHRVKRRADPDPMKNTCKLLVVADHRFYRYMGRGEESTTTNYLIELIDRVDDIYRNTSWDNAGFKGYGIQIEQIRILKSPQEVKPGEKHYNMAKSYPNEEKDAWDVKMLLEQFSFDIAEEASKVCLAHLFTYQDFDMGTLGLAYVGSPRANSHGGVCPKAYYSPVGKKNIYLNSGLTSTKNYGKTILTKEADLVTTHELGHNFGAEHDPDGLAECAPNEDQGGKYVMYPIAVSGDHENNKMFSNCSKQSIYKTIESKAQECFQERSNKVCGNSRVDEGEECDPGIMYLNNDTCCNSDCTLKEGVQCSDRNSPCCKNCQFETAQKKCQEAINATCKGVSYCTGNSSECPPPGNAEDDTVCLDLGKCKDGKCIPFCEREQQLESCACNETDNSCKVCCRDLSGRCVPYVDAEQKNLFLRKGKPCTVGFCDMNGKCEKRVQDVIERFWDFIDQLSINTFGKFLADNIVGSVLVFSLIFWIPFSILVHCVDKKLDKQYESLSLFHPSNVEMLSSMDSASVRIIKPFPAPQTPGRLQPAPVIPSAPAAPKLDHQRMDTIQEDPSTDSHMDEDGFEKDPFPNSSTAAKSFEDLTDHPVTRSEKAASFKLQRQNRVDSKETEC

O=C(COc1ccc(Cl)cc1)NNC(=S)NCCCCC1CCCCC1
IC50 [1]: > 100 µM | inhibition [2]: < 10% | IC50 [3]: > 10 µM | IC50 [4]: 0.17 µM | IC50 [5]: 0.63 µM | IC50 [6]: > 10 µM | IC50 [7]: > 10 µM
